Results from ChEMBL document CHEMBL1157468, “Design, synthesis, and testing of non-nephrotoxic desazadesferrithiocin polyether analogues” (J Med Chem, 2008).

Columns and labels:
Plasma [1] = assay: Biodistribution in Sprague-Dawley rat plasma at 300 umol/kg, po after 1 hr; format: ADME, organism-based; conditions: in vivo
Method in brief: (§1)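 Male Sprague–Dawley rats (250–350 g) got one 300 µmol/kg dose, po or sc. Vehicle was water or the monosodium salt (free acid plus 1 equiv NaOH). Three rats per time point were euthanized by CO2 at 1, 2 or 4 h. Plasma came from citrated cardiac blood; liver, kidney, heart and pancreas were removed. Drug levels were measured by HPLC with UV detection at 310 nm against linear calibration curves (detection limit 0.25 µM).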

Kidney [2] = assay: Biodistribution in Sprague-Dawley rat kidney assessed per gram tissue wet weight at 300 umol/kg, sc after 4 hrs; format: ADME, organism-based; conditions: in vivo
Rattus norvegicus [3] = assay: Iron-clearing efficiency in non-iron-overloaded Sprague-Dawley rat bile assessed as iron excretion at 300 umol/kg, po; format: functional
Method in brief: (§2)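 Male Sprague–Dawley rats (400–450 g), not iron-loaded and bile duct-cannulated, got one dose of 50, 150 or 300 µmol/kg po, or 300 µmol/kg sc. Vehicle was water or the monosodium salt. Bile was collected every 3 h for 24 h and urine at 24 h. Iron was measured by atomic absorption. Efficiency was treated minus control iron excretion, divided by theoretical output (2:1 ligand:iron), as a percent; mean ± SEM.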

Liver [4] = assay: Biodistribution in Sprague-Dawley rat liver assessed per gram tissue wet weight at 300 umol/kg, po after 4 hrs; format: ADME, organism-based; conditions: in vivo; method in brief: as §1
Rattus norvegicus [5] = assay: Iron-clearing efficiency in non-iron-overloaded Sprague-Dawley rat at 150 umol/kg, po after 24 hrs relative to control; format: functional; method in brief: as §2
Plasma [6] = assay: Biodistribution in Sprague-Dawley rat plasma at 300 umol/kg, sc after 4 hrs; format: ADME, organism-based; conditions: in vivo
Kidney [7] = assay: Biodistribution in Sprague-Dawley rat kidney assessed per gram tissue wet weight at 300 umol/kg, po after 1 hr; format: ADME, organism-based; conditions: in vivo; method in brief: as §1
Pancreas [8] = assay: Biodistribution in Sprague-Dawley rat pancreas assessed per gram tissue wet weight at 300 umol/kg, sc after 4 hrs; format: ADME, organism-based; conditions: in vivo
Rattus norvegicus [9] = assay: Iron-clearing efficiency in non-iron-overloaded Sprague-Dawley rat at 300 umol/kg, sc after 24 hrs relative to control; format: functional; method in brief: as §2
Heart [10] = assay: Biodistribution in Sprague-Dawley rat heart assessed per gram tissue wet weight at 300 umol/kg, po after 4 hrs; format: ADME, organism-based; conditions: in vivo; method in brief: as §1
Heart [11] = assay: Biodistribution in Sprague-Dawley rat heart assessed per gram tissue wet weight at 300 umol/kg, po after 2 hrs; format: ADME, organism-based; conditions: in vivo; method in brief: as §1
Plasma [12] = assay: Biodistribution in Sprague-Dawley rat plasma at 300 umol/kg, po after 2 hrs; format: ADME, organism-based; conditions: in vivo; method in brief: as §1
Plasma [13] = assay: Biodistribution in Sprague-Dawley rat plasma at 300 umol/kg, sc after 1 hr; format: ADME, organism-based; conditions: in vivo
Kidney [14] = assay: Biodistribution in Sprague-Dawley rat kidney assessed per gram tissue wet weight at 300 umol/kg, po after 2 hrs; format: ADME, organism-based; conditions: in vivo; method in brief: as §1
Sapajus apella [15] = assay: Iron-clearing efficiency in iron-overloaded Cebus apella at 150 umol/kg, sc after 2 days relative to control; format: functional
Method in brief: (§3)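 Monkeys (Cebus apella, 3.5–4 kg) were iron-loaded to about 500 mg Fe/kg with iv iron dextran and rested at least 60 days. They then got one 150 µmol/kg dose, po or sc. Feces and urine were collected every 24 h from 4 days before to 5 days after dosing, and iron was measured by flame atomic absorption. Efficiency was the 2-day post-drug iron minus the 4-day pre-drug baseline, divided by theoretical output (2:1 ligand:iron); mean ± SEM.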

Kidney [16] = assay: Biodistribution in Sprague-Dawley rat kidney assessed per gram tissue wet weight at 300 umol/kg, sc after 2 hrs; format: ADME, organism-based; conditions: in vivo
Rattus norvegicus [17] = assay: Iron-clearing efficiency in non-iron-overloaded Sprague-Dawley rat bile assessed as iron excretion at 150 umol/kg, po; format: functional; method in brief: as §2
Rattus norvegicus [18] = assay: Nephrotoxicity in Sprague-Dawley rat assessed as heavy vacuolized renal tubules at […] for 7 days by renal perfusion studies; format: toxicity, organism-based; conditions: in vivo, 168 h, in the assay text read “237 umol/kg” for “273 umol/kg”
Method in brief: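 Male Sprague–Dawley rats (200–250 g), fasted overnight, got 237 µmol/kg/dose po twice daily (474 µmol/kg/day) for 7 days and were fed about 3 h post-drug. Untreated age-matched rats were controls. One day post-drug, under pentobarbital, kidneys were perfusion-fixed with glutaraldehyde in Tyrode's buffer and embedded in TAAB. 500 nm sections were stained with toluidine blue and examined by light microscopy at 400×.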

Kidney [19] = assay: Biodistribution in Sprague-Dawley rat kidney assessed per gram tissue wet weight at 300 umol/kg, sc after 1 hr; format: ADME, organism-based; conditions: in vivo
Liver [20] = assay: Biodistribution in Sprague-Dawley rat liver assessed per gram tissue wet weight at 300 umol/kg, po after 1 hr; format: ADME, organism-based; conditions: in vivo; method in brief: as §1
Liver [21] = assay: Biodistribution in Sprague-Dawley rat liver assessed per gram tissue wet weight at 300 umol/kg, sc after 2 hrs; format: ADME, organism-based; conditions: in vivo
Rattus norvegicus [22] = assay: Iron-clearing efficiency in non-iron-overloaded Sprague-Dawley rat at 300 umol/kg, po after 24 hrs relative to control; format: functional; method in brief: as §2
Heart [23] = assay: Biodistribution in Sprague-Dawley rat heart assessed per gram tissue wet weight at 300 umol/kg, sc after 2 hrs; format: ADME, organism-based; conditions: in vivo
Heart [24] = assay: Biodistribution in Sprague-Dawley rat heart assessed per gram tissue wet weight at 300 umol/kg, sc after 1 hr; format: ADME, organism-based; conditions: in vivo
Pancreas [25] = assay: Biodistribution in Sprague-Dawley rat pancreas assessed per gram tissue wet weight at 300 umol/kg, sc after 2 hrs; format: ADME, organism-based; conditions: in vivo
Pancreas [26] = assay: Biodistribution in Sprague-Dawley rat pancreas assessed per gram tissue wet weight at 300 umol/kg, po after 1 hr; format: ADME, organism-based; conditions: in vivo; method in brief: as §1
Kidney [27] = assay: Biodistribution in Sprague-Dawley rat kidney assessed per gram tissue wet weight at 300 umol/kg, po after 4 hrs; format: ADME, organism-based; conditions: in vivo; method in brief: as §1
Liver [28] = assay: Biodistribution in Sprague-Dawley rat liver assessed per gram tissue wet weight at 300 umol/kg, sc after 1 hr; format: ADME, organism-based; conditions: in vivo
Sapajus apella [29] = assay: Iron-clearing efficiency in iron-overloaded Cebus apella at 150 umol/kg, po after 2 days relative to control; format: functional; method in brief: as §3
Heart [30] = assay: Biodistribution in Sprague-Dawley rat heart assessed per gram tissue wet weight at 300 umol/kg, po after 1 hr; format: ADME, organism-based; conditions: in vivo; method in brief: as §1
Pancreas [31] = assay: Biodistribution in Sprague-Dawley rat pancreas assessed per gram tissue wet weight at 300 umol/kg, po after 2 hrs; format: ADME, organism-based; conditions: in vivo; method in brief: as §1
Plasma [32] = assay: Biodistribution in Sprague-Dawley rat plasma at 300 umol/kg, sc after 2 hrs; format: ADME, organism-based; conditions: in vivo
Liver [33] = assay: Biodistribution in Sprague-Dawley rat liver assessed per gram tissue wet weight at 300 umol/kg, sc after 4 hrs; format: ADME, organism-based; conditions: in vivo
Liver [34] = assay: Biodistribution in Sprague-Dawley rat liver assessed per gram tissue wet weight at 300 umol/kg, po after 2 hrs; format: ADME, organism-based; conditions: in vivo; method in brief: as §1
Pancreas [35] = assay: Biodistribution in Sprague-Dawley rat pancreas assessed per gram tissue wet weight at 300 umol/kg, sc after 1 hr; format: ADME, organism-based; conditions: in vivo
Rattus norvegicus [36] = assay: Toxicity in iron-overloaded Sprague-Dawley rat assessed as survival at 119 umol/kg/day, po after 30 days by non-renal perfusion protocol; format: organism-based; conditions: in vivo, 720 h
Plasma [37] = assay: Biodistribution in Sprague-Dawley rat plasma at 300 umol/kg, po after 4 hrs; format: ADME, organism-based; conditions: in vivo; method in brief: as §1

C[C@]1(C(=O)O)CSC(c2ccc(O)cc2O)=N1 [DEFERITRIN]
Drug uptake (Plasma [1]): 31 nmol/g | Drug uptake (Kidney [2]): 27 nmol/g | Activity (Rattus norvegicus [3]): >98% | Drug uptake (Liver [4]): 44 nmol/g | Activity (Rattus norvegicus [5]): 1.5% | Drug uptake (Plasma [6]): 2 nmol/g | Drug uptake (Kidney [7]): 208 nmol/g | Drug uptake (Pancreas [8]): 6 nmol/g | Activity (Rattus norvegicus [9]): 1.1% | Drug uptake (Heart [10]): 3 nmol/g | Drug uptake (Heart [11]): 5 nmol/g | Drug uptake (Plasma [12]): 8 nmol/g | Drug uptake (Plasma [13]): 34 nmol/g | Drug uptake (Kidney [14]): 100 nmol/g | Activity (Sapajus apella [15]): 15.9% | Drug uptake (Kidney [16]): 97 nmol/g | Activity (Rattus norvegicus [17]): >98% | Activity (Rattus norvegicus [18]): Toxic | Drug uptake (Kidney [19]): 179 nmol/g | Drug uptake (Liver [20]): 131 nmol/g | Drug uptake (Liver [21]): 48 nmol/g | Activity (Rattus norvegicus [22]): 1.1% | Drug uptake (Heart [23]): 5 nmol/g | Drug uptake (Heart [24]): 13 nmol/g | Drug uptake (Pancreas [25]): 6 nmol/g | Drug uptake (Pancreas [26]): 13 nmol/g | Drug uptake (Kidney [27]): 61 nmol/g | Drug uptake (Liver [28]): 80 nmol/g | Activity (Sapajus apella [29]): 16.8% | Drug uptake (Heart [30]): 8 nmol/g | Drug uptake (Pancreas [31]): 9 nmol/g | Drug uptake (Plasma [32]): 13 nmol/g | Drug uptake (Liver [33]): 25 nmol/g | Drug uptake (Liver [34]): 73 nmol/g | Drug uptake (Pancreas [35]): 28 nmol/g | Activity (Rattus norvegicus [36]): Non-toxic | Drug uptake (Plasma [37]): 5 nmol/g
